PAFAH1B3 FP inh: inhibitors of human PAFAH1B3; recombinant PAFAH1B3, FP-rhodamine probe, fluorescence polarization; inhibition, % at 3.39 µM; actives 0.28% (n = 340,000); AID 492972;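 active = inhibition above the screen-wide average of all tested compounds plus 3 SD, cut at about 25% in these data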;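 also: 0% = enzyme with DMSO only and 100% = wells lacking PAFAH1B3 protein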
Target sequence (Q15102 whole entry, looked up): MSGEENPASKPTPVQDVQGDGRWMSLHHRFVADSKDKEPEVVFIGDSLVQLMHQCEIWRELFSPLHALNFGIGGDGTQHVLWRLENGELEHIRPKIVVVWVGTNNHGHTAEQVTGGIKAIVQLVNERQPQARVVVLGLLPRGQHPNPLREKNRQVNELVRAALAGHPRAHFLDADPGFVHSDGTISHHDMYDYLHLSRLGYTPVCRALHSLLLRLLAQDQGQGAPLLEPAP
RBBP9 inhibitor: human RBBP9 hydrolase inhibition | actives 0.2% (n = 220,000) | AID 1515 | recombinant RBBP9, FP-Rh probe fluorescence polarization | inhibition, % at 7.94 µM;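 active = inhibition above the campaign mean of all tested compounds plus 3 SD, cut at about 14% in these data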;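 also: plate controls were DMSO wells with RBBP9 for no effect and wells lacking RBBP9 protein for full effect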
Target sequence (O75884 whole entry, looked up): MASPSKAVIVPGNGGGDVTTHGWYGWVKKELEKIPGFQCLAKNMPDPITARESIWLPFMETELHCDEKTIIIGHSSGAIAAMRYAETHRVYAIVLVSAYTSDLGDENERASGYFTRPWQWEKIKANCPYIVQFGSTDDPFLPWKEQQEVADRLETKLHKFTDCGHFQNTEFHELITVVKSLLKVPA
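Assay system: recombinant human RBBP9; Reagent: Serine-hydrolase probe FP-Rh, 375 nM pre-mixing; Doses: 7.94 µM single dose, 0.794% DMSO; Incubation: 30 min then 45 min, 25 °C; Detection: fluorescence polarization (mP), excitation 525 nm, emission 598 nm; Evaluation: percent inhibition from mP, scaled between DMSO and no-protein wells.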
PAFAH2 FP inh: PAFAH2 (human) inhibition. actives 0.99% (n = 340,000). inhibition, % at 3.39 µM. recombinant PAFAH2, FP-rhodamine activity probe, fluorescence polarization;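 active = inhibition above the mean over all tested compounds plus 3 SD, cut at about 30% in these data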;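 also: inhibitors block probe labeling of enzyme so polarization drops; 0% = enzyme with DMSO and 100% = wells lacking PAFAH2 protein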
pPAFAH inh: pPAFAH (human) enzyme inhibition; Q13093; recombinant pPAFAH, FP-rhodamine probe fluorescence polarization; inhibition, % at 3.39 µM; actives 1.5% (n = 330,000);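 active = inhibition above the mean inhibition across the screen plus 3 SD, cut at about 25% in these data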;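 also: inhibitors block binding of the rhodamine activity-based probe so polarization drops; 0% = enzyme with DMSO and 100% = wells lacking pPAFAH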
PAFAH1B2 inh: inhibitors of human PAFAH1B2; recombinant PAFAH1B2, FP-rhodamine activity probe, fluorescence polarization; inhibition, % at 3.39 µM; actives 1.2% (n = 340,000); AID 492953;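 active = inhibition above the mean of all tested compounds plus 3 SD, cut at about 24% in these data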;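 also: 0% = enzyme with DMSO and 100% = wells lacking PAFAH1B2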
Target sequence (P68402 whole entry, looked up): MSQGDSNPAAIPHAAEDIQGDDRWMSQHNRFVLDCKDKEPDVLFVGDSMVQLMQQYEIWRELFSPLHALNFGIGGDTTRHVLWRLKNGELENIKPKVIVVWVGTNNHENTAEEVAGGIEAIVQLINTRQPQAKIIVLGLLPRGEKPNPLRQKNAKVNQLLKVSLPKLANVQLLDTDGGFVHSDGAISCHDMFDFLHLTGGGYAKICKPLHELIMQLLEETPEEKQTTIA
PAFAH2 confirm: confirmation of human PAFAH2 inhibitors. inhibition, % at 3.39 µM. shares compounds with PAFAH2 FP inh. recombinant PAFAH2, FP-rhodamine activity probe, fluorescence polarization. actives 65% (n = 2,300);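 active = mean inhibition over three repeats above a set limit taken from the earlier primary screen, cut at about 30% in these data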;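 also: inhibitor blocks binding of rhodamine activity probe so polarization falls; 0% = enzyme with DMSO and 100% = wells lacking PAFAH2 protein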
Active calls of the source: *; / = not tested or not shown. Sampled rows, rich in hits. Any-hit rate of the full collection: about 2.7%.

SMILES | PAFAH1B3 FP inh | RBBP9 inhibitor | PAFAH2 FP inh | pPAFAH inh | PAFAH1B2 inh | PAFAH2 confirm
CCN(CC)S(=O)(=O)c1cccc(C(=O)OCC(=O)C23CC4CC(CC(C4)C2)C3)c1 | 0.2 | -6.5 | 40.0* | 5.2 | 8.1 | 25.1
N#Cc1ccc(C(=O)OCC(=O)NC2CCCC2)cc1 | -0.8 | / | -0.1 | 3.4 | 4.6 | /
O=C(CNC(=S)N(Cc1ccccc1Cl)C1CCCC1)NCCCN1CCOCC1 | 5.4 | -5.7 | -1.6 | 2.3 | 1.0 | /
Cc1cccc(C(=O)NNC(=O)c2ccccc2O)c1 | -1.3 | / | 35.0* | 2.0 | 3.9 | 16.0
COc1ccc(C(=O)OCC(=O)Nc2ccccc2)cc1[N+](=O)[O-] | 2.9 | 3.4 | 71.0* | 8.2 | 6.7 | 72.8*
O=C(COC(=O)c1cc(S(=O)(=O)N2CCOCC2)ccc1O)Nc1ccc2c(c1)OCO2 | 3.3 | / | 42.1* | 3.1 | 3.0 | 31.6*
CC(C)CNC(=S)NNC(=O)c1csc2c1CCC(C)C2 (stereo not given) | 7.8 | -2.7 | 2.6 | 6.1 | 7.2 | /
O=C(N/N=C/c1cc([N+](=O)[O-])ccc1O)C1CCCCC1 | 7.0 | 3.9 | 58.8* | 8.3 | 8.7 | 40.6*
C[C@H](CO)N1C[C@H](C)[C@H](CN(C)C)Oc2ccc(NS(=O)(=O)c3ccc(F)cc3)cc2CC1=O | 0.1 | / | 1.4 | 16.7 | 4.4 | /
CC(=O)N1CCN(S(=O)(=O)c2cccc(C(=O)NNC(=O)Cn3nc(C)cc3C)c2)CC1 | 14.7 | / | 1.1 | 2.1 | -0.3 | /
CCSC1=NSC2=NC(=O)/C(=C\c3coc4ccccc4c3=O)C(=N)N12 | 6.7 | -6.0 | 32.6* | 6.7 | 11.2 | 21.0
COc1cc(OC)c(OC)cc1/C=N/NC(=S)NCC1CCCO1 (stereo not given) | 10.9 | -5.7 | 4.1 | 5.6 | 9.4 | /
CCOc1ccc(NC(=O)C2CCCN(S(=O)(=O)c3ccc4c(c3)CC(C)N4C(C)=O)C2)cc1 (stereo not given) | 3.1 | / | -0.3 | -1.2 | 3.2 | /
CCN(c1cccc(C)c1)S(=O)(=O)c1ccc2c(c1)NC(=O)CCS2 | 0.4 | / | 48.3* | 8.8 | 4.9 | 35.4*
Cc1ccc(C(=O)OCC(=O)NC2CCCCCC2)c(C)c1 | 4.4 | / | 85.7* | / | 2.2 | 78.2*
Nc1cc(N)cc(C(=O)OCC(=O)Nc2cc(S(=O)(=O)N3CCCCC3)ccc2Cl)c1 | 7.3 | -0.7 | 31.0* | 7.9 | 0.5 | 12.9
COc1cc(C(=O)OCC(=O)Nc2cccc(S(=O)(=O)N3CCCC3)c2)ccc1OCC(C)C | -0.3 | / | 44.7* | 2.6 | -7.5 | 45.3*
C[C@@H](NS(=O)(=O)c1cc(Cl)ccc1F)[C@H](O)c1ccccc1 | 9.8 | / | 4.0 | / | 2.5 | /
CCOc1ccccc1N=c1oc2cc(O)ccc2cc1C(=O)NCC1CCCO1 (stereo not given) | -6.6 | -0.8 | -2.6 | 22.9 | 4.8 | /
Cc1ccc(S(=O)(=O)N(C)C)cc1NC(=O)COC(=O)c1ccc2c(c1)NC(=O)CS2 | 8.2 | 2.4 | 51.9* | 3.5 | 3.7 | 43.0*
COc1ccc(NC(=O)COC(=O)CC2CCCC2)cc1 | 4.3 | / | 57.7* | 19.5 | 3.2 | 47.0*
O=C(COC(=O)c1cccnc1Cl)Nc1cc(S(=O)(=O)N2CCCCCC2)ccc1Cl | 7.0 | / | 31.5* | / | 6.0 | 24.1
C=C1CCN([C@H](C(=O)OCc2ccc(C)cc2)C(C)C)S(=O)(=O)c2ccccc21 | 8.1 | / | 126.0* | 1.7 | 1.2 | 0.1
Cc1nn(-c2ccccc2)c(N2CCCC2)c1/C=N/Nc1ccc(S(=O)(=O)Nc2ccccc2)cc1[N+](=O)[O-] | 25.1 | 4.3 | -0.3 | 11.0 | 16.2 | /
O=C(NC1=C(Nc2ccc(Cl)cc2)C(=O)c2ccccc2C1=O)c1ccccc1 | 14.7 | -2.5 | 7.8 | 4.8 | 7.2 | /
SMILES | PAFAH1B3 FP inh | RBBP9 inhibitor | PAFAH2 FP inh | pPAFAH inh | PAFAH1B2 inh | PAFAH2 confirm
COc1cc(NC(C)CCCNC(C)C)c2ncccc2c1OC (stereo not given) | 18.4 | / | -1.8 | / | 4.0 | /
O=C(O)c1ccccc1/C=N/Nc1ccc(S(=O)(=O)N2CCOCC2)cc1[N+](=O)[O-] | 5.7 | -6.5 | -1.2 | 3.3 | 9.1 | /
COc1cccc(CNC(=O)Cn2cccc2C(=O)c2ccccc2C)c1 | 8.5 | / | 2.7 | 2.4 | 3.9 | /
CNC(=S)/N=C/NOCc1ccc(Cl)cc1Cl | 6.3 | -9.5 | -0.6 | 1.8 | 5.3 | /
COc1ccc(C(=O)OCC(=O)NC2CCCCCC2)cc1OC | -1.4 | / | 93.2* | 9.0 | -0.9 | 82.6*
COc1ccc(C(=O)OCC(=O)NC2CCCC2)cc1OC | 5.1 | / | 75.8* | 6.2 | 2.2 | 80.3*
CC(=O)Nc1cc(C(=O)OCC(=O)c2ccc(Cl)cc2Cl)ccc1C | 9.0 | -1.1 | 34.5* | -0.2 | 12.5 | 20.9
Cc1cc(C)cc(NC(=O)COC(=O)CC2CCCC2)c1 | 4.3 | / | 80.3* | 23.5 | 3.5 | 66.2*
O=C(COC(=O)c1n[nH]c2ccccc12)Nc1cccc(S(=O)(=O)N2CCOCC2)c1 | 10.0 | -11.4 | 50.2* | / | -1.9 | 32.3*
Cc1onc(-c2ccccc2)c1C(=O)OCC(=O)N1CCC(C)CC1 | 3.4 | / | 4.2 | -5.8 | 1.0 | /
COc1ccc(S(=O)(=O)Nc2ccc3c(c2)C(=O)N([C@H](C)CO)C[C@@H](C)[C@@H](CN(C)S(=O)(=O)c2ccc(Cl)cc2)O3)cc1 | 2.3 | / | 3.7 | 7.3 | 17.4 | /
O=C(CCNS(=O)(=O)c1ccccc1)OCC(=O)c1ccc(Br)cc1 | -1.4 | / | 3.1 | 20.7 | 11.4 | /
O=C(COC(=O)c1ccc(Cl)s1)c1cc2ccccc2o1 | -0.6 | -0.7 | 38.3* | 20.5 | 2.1 | 17.2
CC(=O)OCC1=C(C(=O)O)N2C(=O)[C@@H](NC(=O)Cc3ccccc3)[C@H]2SC1 | 13.1 | / | 17.6 | / | 4.6 | /
COc1ccccc1C/C(N)=N/OC(=O)c1cccs1 | 4.2 | -8.7 | 80.8* | 12.1 | -1.9 | 75.4*
Cc1csc(=Nc2cccnc2)n1Cc1ccco1 | 16.1 | -9.3 | -4.6 | -8.9 | 0.4 | /
Cc1c(C(=O)OCC(=O)NC2CC2)oc2ccc(Br)cc12 | -7.2 | / | 8.7 | / | -1.1 | /
O=C(COC(=O)c1cccnc1Cl)Nc1cc(S(=O)(=O)N2CCCCC2)ccc1Cl | 4.7 | -5.2 | 28.2 | 3.4 | 1.4 | /
O=C(COC(=O)c1cc(S(=O)(=O)NCc2ccccc2)ccc1O)c1cc2ccccc2o1 | 5.0 | -5.4 | 57.9* | 15.3 | 23.0 | 48.1*
COc1ccc(C(=O)N/N=C/c2ccc3cccc(O)c3n2)cc1 | 2.1 | -0.2 | 35.4* | 4.3 | -0.2 | 12.4
CC(C#N)Sc1ncnc2sc(-c3ccccc3)cc12 (stereo not given) | 4.2 | / | 0.6 | 15.4 | 3.5 | /
COc1ccc(C(=O)OCC(=O)Nc2cccc(C(C)=O)c2)c(OC)c1OC | 7.8 | / | 83.0* | 10.3 | 0.4 | 85.9*
Nc1[nH]n2c(=O)c3c(nc2c1N=Nc1ccc(Cl)cc1)CCCC3 | 5.7 | 3.8 | 39.6* | 9.7 | 10.1 | 24.6
COc1ccc(C(=O)OCC(=O)Nc2c(C)cccc2C)c(OC)c1OC | 4.1 | / | 52.2* | 2.2 | 2.3 | 42.9*
COc1ccc2[nH]c3c(c2c1)CCN1C(=O)C(CC(=O)NCc2cccc(C(F)(F)F)c2)C[C@H](C(=O)N(C(C)C)C(C)C)[C@@]31C (stereo not given in full) | 8.0 | / | 3.7 | 2.8 | 4.8 | /
O=C(COC(=O)c1ccc(O)cc1O)NC1CCCCCC1 | 2.9 | / | 46.4* | 10.1 | 4.9 | 31.2*
